The values below come from ChEMBL document CHEMBL1955810, “Thieno[2,3-d]pyrimidinedione derivatives as antibacterial agents” (Eur J Med Chem, 2012).

Converted amounts (≈) assume the structure as drawn. A value given as a limit tells only on which side of the number the result lay.

In data set [1] the test system is Enterococcus faecium. Put plainly: Antibacterial activity against vancomycin-resistant Enterococcus faecium 7303 after 18 to 24 hrs by broth microdilution method. Format: functional. The method, boiled down:
(§1)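 MIC by broth microdilution in Mueller-Hinton broth. Strains grown overnight at 35°C on tryptic soy agar, suspended in saline to 0.5 McFarland, diluted in MHB, final inoculum 5 × 10⁵ CFU/mL. Twofold serial dilutions, final 0.06 to 32 mg/L. Incubated 35°C for 18–24 h. MIC read visually as lowest concentration preventing growth.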

The test system of data set [2] is Staphylococcus aureus. Briefly: Antibacterial activity against vancomycin-intermediate Staphylococcus aureus Mu50 after 18 to 24 hrs by broth microdilution method. Format: functional. The method, boiled down: (§2)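 Strains grown overnight at 35°C on tryptic soy agar; 0.5 McFarland saline suspension diluted in Mueller-Hinton broth, final inoculum 5 × 10⁵ CFU/mL. Twofold serial dilutions, final 0.06 to 32 mg/L, in MHB; incubated 35°C for 18–24h. MIC read visually as lowest concentration preventing growth.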

Data set [3] concerns Staphylococcus aureus. Briefly: Antibacterial activity against methicillin-resistant Staphylococcus aureus 494 after 18 to 24 hrs by broth microdilution method. It counts as functional. The gist of the method: as §1
Data set [4] in a line: Therapeutic index, ratio of LD50 for mouse NIH/3T3 cells to MIC for vancomycin-resistant Staphylococcus aureus MI. It counts as cell-based. The note with it: read-out: TI. The method, boiled down: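 Index computed as LD50 from NIH-3T3 MTS viability (24 h exposure, 10–100 mg/L, nonlinear regression) divided by VRSA MIC from broth microdilution (5 × 10⁵ CFU/mL, 35°C, 18–24 h, visual read).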

In data set [5] the test system is Pseudomonas aeruginosa. Briefly: Antibacterial activity against Pseudomonas aeruginosa ATCC 27853 after 18 to 24 hrs by broth microdilution method. Format: functional. The gist of the method:
as §2

Data set [6] concerns Staphylococcus aureus. Put plainly: Antibacterial activity against vancomycin-resistant Staphylococcus aureus MI after 18 to 24 hrs by broth microdilution method. Format: functional. The gist of the method: as §1
Data set [7] deals with Klebsiella aerogenes. Briefly: Antibacterial activity against Enterobacter aerogenes CEF 3978 after 18 to 24 hrs by broth microdilution method. It counts as functional. The gist of the method: as §2
The subject of data set [8] is Klebsiella pneumoniae. Put plainly: Antibacterial activity against Klebsiella pneumoniae CEF 3978 after 18 to 24 hrs by broth microdilution method. Format: functional. The method, boiled down: as §2
The subject of data set [9] is Escherichia coli. Briefly: Antibacterial activity against Escherichia coli ATCC 25922 after 18 to 24 hrs by broth microdilution method. It counts as functional. The gist of the method: as §2
Data set [10] relates to Streptococcus pneumoniae. Briefly: Antibacterial activity against Streptococcus pneumoniae ATCC 49619 after 18 to 24 hrs by broth microdilution method. It counts as functional. The method, boiled down:
as §2

A short description of data set [11]: Cytotoxicity against mouse NIH/3T3 cells after 24 hrs by MTS assay. The note with it: read-out: LD50. It counts as cell-based, NIH3T3. The method, boiled down: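 NIH-3T3 mouse embryo fibroblasts kept in DMEM with 10% FBS, about 10,000 cells per well, attached overnight. Treated 24 h with 10, 25, 50 or 100 mg/L compound (DMSO) in DMEM/FBS. MTS added in fresh DMEM for 1 h at 37 °C, absorbance at 490 nm. Four replicates, media negative and 5% DMSO positive controls. Viability relative to untreated cells; LD50 by nonlinear regression.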

Data set [12] can be described thus: Toxicity in sheep RBC assessed as hemolysis at 25 times MIC after 1 hr. Format: cell-based, Ovis aries, Erythrocyte. The note with it: sheep red blood cells, read-out: Activity. The method, boiled down: (§3)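 Sheep RBCs separated from plasma and white cells by centrifugation, washed twice in TBS (10 mM Tris, 150 mM NaCl, pH 7.0), diluted to 1%. Treated with increasing concentrations of compound in DMSO, 37 °C for 1 h, in duplicate. Supernatant absorbance at 414 nm for hemoglobin release; DMSO set as 0%, 1% Triton X as 100% hemolysis.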

Data set [13] in a line: Toxicity in sheep RBC assessed as hemolysis at 50 times MIC after 1 hr. It counts as cell-based, Ovis aries, Erythrocyte. The note with it: sheep red blood cells, read-out: Activity. The method, boiled down: as §3

Turning to `COc1ccc(/C=C/Cn2c(=O)[nH]c3sc4c(c3c2=O)C(Cc2ccccc2)CC(C(C)C)C4)cc1` (stereo unspecified), the MIC in data set [1] was over 32 µg/mL; in data set [2], over 32 µg/mL; in data set [3], over 32 µg/mL; in [5], over 32 µg/mL; in data set [6], over 32 µg/mL; in data set [7], 32 µg/mL (≈ 63.9 µM). For the same molecule, the MIC in [8] was over 32 µg/mL; in data set [9] it was over 32 µg/mL; in data set [10], 32 µg/mL (≈ 63.9 µM). For the same molecule, the selectivity ratio in data set [4] was 4. For the same molecule, the CC50 at 24 h in data set [11] was 120 µg/mL (≈ 240 µM).
For `CC(C)C1Cc2sc3[nH]c(=O)n(C/C=C/c4ccc(O)cc4)c(=O)c3c2C(Cc2ccccc2)C1` (stereo unspecified), the MIC in data set [1] was 8 µg/mL (≈ 16.4 µM); in data set [2] it was 16 µg/mL (≈ 32.9 µM); in data set [3], 16 µg/mL (≈ 32.9 µM); in data set [5], 16 µg/mL (≈ 32.9 µM); in data set [6], 8 µg/mL (≈ 16.4 µM); in data set [7] it was 32 µg/mL (≈ 65.8 µM). Further, the minimal inhibitory concentration (MIC) in data set [8], in data set [9] and in [10] was 32 µg/mL (≈ 65.8 µM) each time. Also, the selectivity ratio in [4] is 5. Besides, in data set [12], the hemolysis at 1 h, 25 times MIC was determined as 7%. In addition, the CC50 at 24 h in data set [11] amounted to 42 µg/mL (≈ 86.3 µM).
As for `CCOC(=O)c1c(NC(=O)NC/C=C/c2ccc(O[Si](C)(C)C(C)(C)C)cc2)sc2c1C(Cc1ccccc1)CC(C(C)C)C2` (stereo unspecified), the MIC in [1], in [2], in data set [3], in data set [5], in data set [6] and in [7] was over 32 µg/mL each time. Moreover, the MIC in data set [8], in [9] and in [10] was over 32 µg/mL throughout.
For the molecule `CCOC(=O)c1sc2[nH]c(=O)n(C/C=C/c3ccc(OC)cc3)c(=O)c2c1CCc1ccccc1`, the MIC in data set [1] is over 32 µg/mL; in [2], over 32 µg/mL; in [3], over 32 µg/mL; in data set [5] it was over 32 µg/mL; in data set [6], over 32 µg/mL; in data set [7], 8 µg/mL (≈ 16.3 µM). In addition, the MIC in data set [8], in [9] and in [10] was over 32 µg/mL throughout. For the same molecule, the selectivity ratio in [4] worked out at 3. Moreover, the CC50 at 24 h in [11] was determined as 98 µg/mL (≈ 200 µM).
As for `CCOC(=O)c1sc(NC(=O)NC/C=C/c2ccc(OC)cc2)c(C(=O)OCC)c1CCc1ccccc1`, the MIC in [1], in data set [2], in data set [3], in data set [5], in [6] and in [7] was over 32 µg/mL throughout. Also, the MIC in data set [8], in [9] and in data set [10] was over 32 µg/mL in each case.
As to `CCOC(=O)c1sc2[nH]c(=O)n(C/C=C/c3ccc(O)cc3)c(=O)c2c1CCc1ccccc1`, the MIC in [1] was found to be 4 µg/mL (≈ 8.39 µM); in data set [2], 2 µg/mL (≈ 4.2 µM); in [3], 2 µg/mL (≈ 4.2 µM); in data set [5], 32 µg/mL (≈ 67.1 µM); in data set [6] it was 2 µg/mL (≈ 4.2 µM); in data set [7], 16 µg/mL (≈ 33.6 µM). Also, the figures for the MIC in data set [8], in data set [9] and in data set [10] were 32 µg/mL (≈ 67.1 µM), over 32 µg/mL and 8 µg/mL (≈ 16.8 µM), respectively. In data set [13], the hemolysis at 1 h, 50 times MIC came out at 2%. Further, the selectivity ratio in data set [4] was 26. In addition, the CC50 at 24 h in data set [11] is 52 µg/mL (≈ 109 µM).
On to `CN[C@H](CC(C)C)C(=O)N[C@H]1C(=O)N[C@@H](CC(N)=O)C(=O)N[C@H]2C(=O)N[C@H]3C(=O)N[C@H](C(=O)N[C@H](C(=O)O)c4cc(O)cc(O)c4-c4cc3ccc4O)[C@H](O)c3ccc(c(Cl)c3)Oc3cc2cc(c3O[C@@H]2O[C@H](CO)[C@@H](O)[C@H](O)[C@H]2O[C@H]2C[C@](C)(N)[C@H](O)[C@H](C)O2)Oc2ccc(cc2Cl)[C@H]1O` [VANCOMYCIN], for which the MIC in data set [1] is over 32 µg/mL; in data set [5] it was over 32 µg/mL; in [10], 0.5 µg/mL (≈ 0.345 µM).
Regarding `CCOC(=O)c1sc(NC(=O)NC/C=C/c2ccc(O[Si](C)(C)C(C)(C)C)cc2)c(C(=O)OCC)c1CCc1ccccc1`, the MIC in [1], in data set [2], in data set [3], in [5], in data set [6] and in [7] was over 32 µg/mL each time. Moreover, the MIC in data set [8], in data set [9] and in [10] was over 32 µg/mL in each case.
